The text below walks through data of ChEMBL document CHEMBL1255440, “An antimicrobial peptide that targets DNA repair intermediates in vitro inhibits Salmonella growth within murine macrophages” (Antimicrob Agents Chemother, 2010).

Assay [1] has as its system Salmonella typhimurium. Kind of assay: Antibacterial activity against 1 MOI Salmonella enterica subsp. enterica serovar Typhimurium infected in mouse J774A1 cells assessed as fold reduction in bacterial growth at 100 uM after 12 hrs. Type of assay: functional, J774.A1.
Assay [2] concerns Salmonella typhimurium. In words: Antibacterial activity against 1 MOI Salmonella enterica subsp. enterica serovar Typhimurium infected in mouse peritoneal macrophages assessed as reduction in bacterial growth at 100 uM after 24 hrs. Type of assay: functional. On the set-up: scale not given: the % may be the effect or the level left. The procedure, abridged:
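J774A.1 cells or thioglycolate-elicited BALB/c peritoneal macrophages seeded at 200,000/well, overnight 37°C 5% CO2; infected with GFP strain SDT1416, 1 h invasion, washed, 1 h in DMEM with 15 μg/ml gentamicin. Then fresh DMEM plus 15 μg/ml gentamicin with or without peptide (DMSO vehicle) for 24 h at 37°C; macrophages lysed with 1% Triton X-100, plated on LB agar for CFU.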

Turning to `N=C(N)NCCC[C@@H](NC(=O)[C@@H](CS)NC(=O)[C@@H](Cc1ccc(O)cc1)NC(=O)[C@@H](Cc1c[nH]c2ccccc12)NC(=O)[C@@H](CCCNC(=N)N)NC(=O)[C@H](N)Cc1c[nH]c2ccccc12)C(=O)O`, the fold change (FC) in assay [1] is less than 50. In assay [2], the Activity was 45%.
